The text below walks through data of ChEMBL document CHEMBL1148403, “Platinum(IV) complex with adamantylamine as nonleaving amine group: synthesis, characterization, and in vitro antitumor activity against a panel of cisplatin-resistant cancer cell lines” (J Med Chem, 2004).

One assay concerns HBL-100. As to the kind of experiment: Cytotoxicity against breast carcinoma HBL100 tumor cell lines. Type of assay: functional, cell-based, Homo sapiens.
Another assay deals with K562. As to the kind of experiment: Cytotoxicity against chronic myelogenous leukemia K562 tumor cell lines. The class given is functional, cell-based, Homo sapiens.
In the next assay the test system is KG-1. Put plainly: Cytotoxicity against chronic myelogenous leukemia KG-1 tumor cell lines. Type of assay: functional, cell-based, Homo sapiens.
For another assay, the system named is HCT-116. Put plainly: Cytotoxicity against colon cancer HCT116 tumor cell lines. Type of assay: functional, cell-based, Homo sapiens.
For assay [1], the system named is A2780. Put plainly: Cytotoxicity against ovarian carcinoma A2780 tumor cell lines. The class given is functional, cell-based, Homo sapiens. A digest of the protocol: (§1)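 Cisplatin-sensitive A2780 cells and the A2780/cis resistant subline were exposed continuously for graded times (24, 48 and 72 h). IC50 was determined at each exposure time. The resistant subline had been derived by gradual cisplatin treatment.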

The test system of the next assay is B16. As to the kind of experiment: Cytotoxicity against mouse melanoma B16 tumor cell lines. Type of assay: functional, cell-based.
Another assay relates to COR-L23. Put plainly: Cytotoxicity against lung carcinoma COR-L23/CTR tumor cell lines. Type of assay: functional, cell-based, Homo sapiens.
A further assay concerns ML-2. As to the kind of experiment: Cytotoxicity against acute myelogenous leukemia ML-2 tumor cell lines. Type of assay: functional, cell-based, Homo sapiens.
Assay [2] deals with HT-29. Put plainly: Cytotoxicity against colon cancer HT29N tumor cell lines. The class given is functional, cell-based, Homo sapiens.
For assay [3], the system named is HT-29. As to the kind of experiment: Cytotoxicity against colon cancer HT-29 tumor cell lines. Type of assay: functional, cell-based, Homo sapiens.
For a further assay, the system named is MCF7. Put plainly: Cytotoxicity against breast carcinoma MCF-7 tumor cell lines. The class given is functional, cell-based, Homo sapiens.
The subject of assay [4] is A2780. Put plainly: Cytotoxicity against ovarian carcinoma A2780/cis90 tumor cell lines. Type of assay: functional, cell-based, Homo sapiens.
Assay [5] relates to A2780. Put plainly: Cytotoxicity against ovarian carcinoma A2780/cis tumor cell lines. The class given is functional, cell-based, Homo sapiens. A digest of the protocol:
as §1

A further assay deals with A-427. Put plainly: Cytotoxicity against lung carcinoma A427 tumor cell lines. Type of assay: functional, cell-based, Homo sapiens.

A value given as a limit tells only on which side of the number the result lay.

For CISPLATIN, the IC50 was 63 µM with HBL-100; > 80 µM with K562; 48 µM in the assay on KG-1; > 80 µM in the assay with HCT-116; 4 µM in the assay on A2780 [1]; > 80 µM in the assay on B16. For the same sequence, the IC50 in the assay on COR-L23 is > 80 µM; in the assay on ML-2 it was > 80 µM; in the assay with HT-29 [2], > 80 µM; with HT-29 [3] it was 50 µM; with MCF7, 71 µM; with A2780 [4], > 80 µM. Besides, the IC50 in the assay with A2780 [5] turned out to be 40 µM; with A-427, 63 µM.

What is called IC50 is the concentration needed to halve the response being measured. High values mean weaker potency, low ones greater potency.
